Laboratory results taken from ChEMBL document CHEMBL1143802, “Synthesis and biological evaluation of some 6-substituted purines” (Eur J Med Chem, 2007).

Tests used:
Leishmania chagasi = experiment: Antileishmanial activity against Leishmania chagasi MHOM/Br/74/PP75 promastigotes by MTT colorimetric method; assay type: functional, organism-based
Outline: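 Log-phase promastigotes kept at 24 °C in Medium 199 plus 10% fetal bovine serum. Seeded at 3 million cells/mL and held 1 h at 24 °C before compound addition in water or DMSO (up to 1% v/v). Each concentration run in triplicate over a three-day incubation. Viability measured by MTT; IC50 is the concentration giving 50% growth inhibition.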

Leishmania amazonensis = experiment: Antileishmanial activity against Leishmania amazonensis MHOM/Br/75/Josefa promastigotes by MTT colorimetric method; assay type: functional, organism-based
Outline: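 Log-phase promastigotes grown at 24 °C in Warren's medium (brain heart infusion with hemin and folic acid) plus 10% fetal bovine serum. Seeded at 2 million cells/mL and preincubated 1 h at 24 °C. Compounds added in water or DMSO (up to 1% v/v), each concentration in triplicate. Incubated three days, viability read by MTT, and IC50 taken as 50% growth inhibition.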

Compound | IC50 (Leishmania chagasi) [µM] | IC50 (Leishmania amazonensis) [µM]
Sc1ncnc2nc[nH]c12 [MERCAPTOPURINE ANHYDROUS] | > 227 | > 227
C[C@@H]1[C@H](O)[C@@H](C)/C=C/C=C/C=C/C=C/C=C/C=C/C=C/[C@H](O[C@@H]2O[C@H](C)[C@@H](O)[C@H](N)[C@@H]2O)C[C@@H]2O[C@](O)(C[C@@H](O)C[C@@H](O)[C@H](O)CC[C@@H](O)C[C@@H](O)CC(=O)O[C@H]1C)C[C@H](O)[C@H]2C(=O)O [AMPHOTERICIN B] | 1.9 | 0.9
NCCNCCCSc1ncnc2[nH]cnc12 | > 227 | > 227
CO[C@@H]1O[C@H](CSc2ncnc3[nH]cnc23)[C@H]2OC(C)(C)O[C@@H]12 | > 227 | > 227
CC1(C)O[C@H]2[C@H]3OC(C)(C)O[C@]3(CSc3ncnc4[nH]cnc34)OC[C@H]2O1 | > 227 | > 227
NCCSCCCSc1ncnc2[nH]cnc12 | > 227 | 50
ClCCCSc1ncnc2[nH]cnc12 | > 227 | 50
O=C(O)CSc1ncnc2[nH]cnc12 | > 227 | 39
CO[C@@H]1O[C@H](CSc2ncnc3[nH]cnc23)[C@@H](O)[C@H]1O | > 227 | 29
CCOC(=O)CSc1ncnc2[nH]cnc12 | > 227 | > 227
c1nc(SCCCNC2CCCCC2)c2nc[nH]c2n1 | > 227 | > 227
CC1(C)O[C@H]2[C@@H](O1)[C@@H](CSc1ncnc3[nH]cnc13)O[C@@H]1OC(C)(C)O[C@@H]12 | > 227 | > 227
O=C1c2ccccc2C(=O)N1CCCCSc1ncnc2[nH]cnc12 | > 227 | > 227
